These results are taken from ChEMBL document CHEMBL4038305, “Benzoxaborole Antimalarial Agents. Part 5. Lead Optimization of Novel Amide Pyrazinyloxy Benzoxaboroles and Identification of a Preclinical Candidate” (J Med Chem, 2017).

Structures are written as SMILES. Active and inactive are the calls of the source. The calls are words filed in the database; no cut-off is given here.

Series [1] concerns Plasmodium berghei. The series can be described thus: Antimalarial activity against Plasmodium berghei infected in Swiss Webster mouse assessed as mouse survival rate at 11 mg/kg administered once daily via oral gavage for 4 consecutive days beginning 1 hr after infection measured on day 14 post infection relative to control. The series is classed as functional. A digest of the protocol:
(§1)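 Mice given an intraperitoneal injection of P. berghei-infected erythrocytes taken from a previously infected animal. Oral dosing once daily for 4 consecutive days, starting 1 h after infection. Vehicle: polyethylene glycol 300/propylene glycol/water (weight ratio 55/25/20). Percent survival recorded daily from day 4 to day 20. Chloroquine 30 mg/kg and vehicle-only groups served as controls.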

For series [2], the system named is Plasmodium berghei. As to the kind of experiment: Antimalarial activity against Plasmodium berghei infected in Swiss Webster mouse assessed as mouse survival rate at 1 mg/kg administered once daily via oral gavage for 4 consecutive days beginning 1 hr after infection measured on day 5 post infection relative to control. The format is functional. A digest of the protocol:
as §1

Series [3] concerns Plasmodium berghei. The series can be described thus: Antimalarial activity against Plasmodium berghei infected in Swiss Webster mouse assessed as mouse survival rate at 3 mg/kg administered once daily via oral gavage for 4 consecutive days beginning 1 hr after infection measured on day 6 post infection relative to control. The format is functional. In a few lines: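 P. berghei-infected erythrocytes taken from a previously infected mouse were injected intraperitoneally. Oral dosing, once daily for 4 consecutive days, began 1 h after infection, in polyethylene glycol 300/propylene glycol/water (55/25/20 by weight). Chloroquine at 30 mg/kg was the positive control, with a vehicle-only group. Percent survival was recorded daily from day 4 to day 20.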

Series [4] has as its system Plasmodium berghei. The series can be described thus: Antimalarial activity against Plasmodium berghei infected in Swiss Webster mouse assessed as mouse survival rate at 0.3 mg/kg administered once daily via oral gavage for 4 consecutive days beginning 1 hr after infection measured on day 8 post infection relative to control. The format is functional. In a few lines:
as §1

In series [5] the test system is Plasmodium berghei. The series can be described thus: Antimalarial activity against Plasmodium berghei infected in Swiss Webster mouse assessed as mouse survival rate at 0.3 mg/kg administered once daily via oral gavage for 4 consecutive days beginning 1 hr after infection measured on day 7 post infection relative to control. The series is classed as functional. In a few lines:
as §1

The test system of series [6] is Plasmodium berghei. The series can be described thus: Antimalarial activity against Plasmodium berghei infected in Swiss Webster mouse assessed as mouse survival rate at 0.3 mg/kg administered once daily via oral gavage for 4 consecutive days beginning 1 hr after infection measured on day 5 post infection relative to control. The format is functional. A digest of the protocol:
as §1

For series [7], the system named is Rattus norvegicus. As to the kind of experiment: Genotoxicity in rat assessed as micronucleated polychromatic erythrocytes in bone marrow at 500 mg/kg administered via oral gavage measured after 24 hrs post dose by micronucleus assay (reference value: 0.07 +/- 0.05%). The format is toxicity, organism-based. The note with it: in vivo.
In series [8] the test system is Plasmodium falciparum. The series can be described thus: Antimalarial activity against Plasmodium falciparum HB3 infected in human erythrocytes assessed as reduction in [3H]-hypoxanthine incorporation preincubated for 24 hrs followed by [3H]-hypoxanthine addition measured after 24 hrs by scintillation counting method. The series is classed as functional, cell-based.

A short description of series [9]: AUC (0 to infinity) in Sprague-Dawley rat at 5 mg/kg, po via gavage by HPLC/MS analysis. To be noted: in vivo. The format is ADME, organism-based. More on the design: dose 5 mg/kg, route oral, time infinity.
In series [10] the test system is Salmonella typhimurium. The series can be described thus: Genotoxicity in Salmonella typhimurium TA1535 assessed as number of revertants per plate at 15 ug/plate in presence of rat liver S9 fraction by Ames test (reference value: 10). The series is classed as toxicity. To be noted: salmonella enterica subsp. enterica serovar typhimurium.
Series [11] has as its system Salmonella typhimurium. The series can be described thus: Genotoxicity in Salmonella typhimurium TA1537 assessed as number of revertants per plate at 500 ug/plate in presence of rat liver S9 fraction by Ames test (reference value: 11 +/- 4). The format is toxicity. The note with it: salmonella enterica subsp. enterica serovar typhimurium. Background: In the Ames test, an excess of revertant colonies over the control signals mutagenicity.

Series [12] concerns Salmonella typhimurium. The series can be described thus: Genotoxicity in Salmonella typhimurium TA98 assessed as number of revertants per plate at 15 ug/plate in absence of rat liver S9 fraction by Ames test (reference value: 14 +/- 6). The series is classed as toxicity. To be noted: salmonella enterica subsp. enterica serovar typhimurium.
The subject of series [13] is Salmonella typhimurium. As to the kind of experiment: Genotoxicity in Salmonella typhimurium TA100 assessed as number of revertants per plate at 1500 ug/plate in presence of rat liver S9 fraction by Ames test (reference value: 141 +/- 1). To be noted: salmonella enterica subsp. enterica serovar typhimurium. The series is classed as toxicity.
The test system of series [14] is Plasmodium falciparum. As to the kind of experiment: Antimalarial activity against intraerythrocytic stage of Plasmodium falciparum assessed as parasite reduction ratio at 100 times IC50 preincubated for 24 hrs followed by [3H]-hypoxanthine addition measured after 24 hrs by scintillation counting method. The series is classed as functional. A digest of the protocol:
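In vitro P. falciparum parasite reduction ratio assay run at 10×, 30× and 100× IC50. Derived parameters: lag phase (time to maximal killing), PRR (parasites killed per life cycle) and PCT99.9% (time to clear 99.9% of the initial parasite population).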

Series [15] concerns Plasmodium falciparum. The series can be described thus: Antimalarial activity against Plasmodium falciparum 3D7 0087/N9 infected in NOD/SCID IL2R gamma null mouse assessed as decrease in parasitemia at 0.3 to 75 mg/kg up to 7 days post infection. The series is classed as functional, organism-based. In a few lines:
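Human-erythrocyte-engrafted NODscidIL2Rγnull mice carrying P. falciparum Pf3D70087/N9 in peripheral blood; compound given orally once daily for four consecutive days.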

Series [16] has as its system Rattus norvegicus. The series can be described thus: Genotoxicity in rat assessed as micronucleated polychromatic erythrocytes in bone marrow at 1000 mg/kg administered via oral gavage measured after 24 hrs post dose by micronucleus assay (reference value: 0.07 +/- 0.05%). The series is classed as toxicity, organism-based. To be noted: in vivo.
Series [17] relates to Salmonella typhimurium. The series can be described thus: Genotoxicity in Salmonella typhimurium TA98 assessed as number of revertants per plate at 5 ug/plate in presence of rat liver S9 fraction by Ames test (reference value: 19 +/- 8). The format is toxicity. The note with it: salmonella enterica subsp. enterica serovar typhimurium.
The nature of series [18]: Oral bioavailability in Sprague-Dawley rat at 5 mg/kg by HPLC/MS analysis. The series is classed as ADME, organism-based. The note with it: in vivo. A digest of the protocol:
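Female CD-1 mice, male SD rats or beagle dogs given 5 mg/kg by iv injection or oral gavage. Formulation was PEG300/propylene glycol/water 55/25/20, pH 6. Blood samples analysed by HPLC–MS/MS; parameters include AUC0-inf extrapolated to infinity and terminal half-life.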

Series [19] has as its system Lymphocyte. As to the kind of experiment: Genotoxicity in human lymphocytes assessed as replication index at 355.15 ug/mL after 3 hrs in presence of rat liver S9 fraction by micronucleus assay relative to control. The format is toxicity, cell-based. To be noted: s9, 3 h. A digest of the protocol:
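Human lymphocytes exposed for 3 h with or without rat liver S9, or 28 h without S9, with 1% DMSO as vehicle control. Replication index = (binucleated + 2 × multinucleated cells)/total cells. Cytotoxicity (%) = 100 − (RI treated/RI vehicle) × 100.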

The test system of series [20] is Plasmodium falciparum. As to the kind of experiment: Antimalarial activity against Plasmodium falciparum V1/S infected in human erythrocytes assessed as reduction in [3H]-hypoxanthine incorporation preincubated for 24 hrs followed by [3H]-hypoxanthine addition measured after 24 hrs by scintillation counting method. The series is classed as functional, cell-based.

For series [21], the system named is Rattus norvegicus. As to the kind of experiment: Genotoxicity in rat assessed as change in polychromatic erythrocytes in bone marrow at 1000 mg/kg administered via oral gavage measured after 24 hrs post dose by micronucleus assay relative to control. The format is toxicity, organism-based. To be noted: in vivo.
The subject of series [22] is Lymphocyte. As to the kind of experiment: Genotoxicity in human lymphocytes assessed as increase in frequency of micronucleated cells at 355.15 ug/mL after 3 hrs in absence of rat liver S9 fraction by micronucleus assay (reference value: 0.99%). The series is classed as toxicity, cell-based.
Series [23] deals with Lymphocyte. The series can be described thus: Genotoxicity in human lymphocytes assessed as increase in frequency of micronucleated cells at 160 ug/mL after 3 hrs in absence of rat liver S9 fraction by micronucleus assay (reference value: 0.99%). The format is toxicity, cell-based.
Series [24] relates to Salmonella typhimurium. As to the kind of experiment: Genotoxicity in Salmonella typhimurium TA1535 assessed as number of revertants per plate at 1.5 ug/plate in absence of rat liver S9 fraction by Ames test (reference value: 10 +/- 3). The format is toxicity. The note with it: salmonella enterica subsp. enterica serovar typhimurium.
Series [25] in a line: Clearance in Beagle dog at 5 mg/kg, iv by HPLC/MS analysis. The format is ADME, organism-based, Canis lupus familiaris. To be noted: in vivo. In a few lines: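 Female CD-1 mice, male SD rats and beagle dogs received 5 mg/kg either iv or by oral gavage. Vehicle was PEG 300/propylene glycol/water (55/25/20, pH 6). Blood was sampled and drug measured by HPLC-MS/MS.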

On to `Cc1c(Oc2cnc(C(=O)N3CC(O)(C(C)C)C3)cn2)ccc2c1B(O)OC2`, for which the survival at 11 mg/kg in [1] was 0%.
For `Cc1c(Oc2cnc(C(=O)NC(C)CO)cn2)ccc2c1B(O)OC2` (stereo not given), the survival at 1 mg/kg in series [2] was 20%. Further, the survival at 3 mg/kg in series [3] was 60%. Besides, the survival at 0.3 mg/kg came to 0% in [4], 20% in series [5] and 20% in [6].
For the molecule `Cc1c(Oc2cnc(C(=O)N3CC(C)(O)C3)cn2)ccc2c1B(O)OC2`, the Activity in series [7] stood at 0.03%; in series [10], 12; in [11], 17; in [12], 15; in [13] it was 144; in [16] it was 0.08%. The Activity in series [17] was determined as 15; in [19], 7%; in series [21], 0%; in [22] it was 0.85%; in [23], 1.18%; in series [24], 12. In addition, the IC50 amounted to 80 nM in [8] and 63 nM in series [20]. Further, the AUC(0-inf) in [9] is 20800 ng·h/mL. Besides, in series [14], the “log(ratio)” value is reported as 4.9. The result in series [15] was Active. In series [18], this molecule showed a bioavailability of 96%. In series [25], this molecule gave a clearance of 0.505 mL/min/kg.

What is called IC50 is the concentration at which inhibition is half-maximal. In general, AUC(0-inf) refers to total exposure, with the tail of the curve extrapolated. Lower therefore signals low exposure. What is called bioavailability is the share of a dose that reaches the circulation, judged against a reference dose that is usually intravenous. High values mean good availability, low ones poor availability. What is called clearance is the rate of elimination divided by the concentration. Low values mean a low capacity for elimination, high ones a high capacity for elimination.
